ChEMBL document CHEMBL4433216, “Discovery of Stereospecific PARP-1 Inhibitor Isoindolinone NMS-P515” (ACS Med Chem Lett, 2019)
pIC50, pKd: −log10 of the molar value. ≈ marks a conversion by molar mass, not a printed value.

Assays:
[1] = molecular target: T1, Poly [ADP-ribose] polymerase 1 (Homo sapiens, UniProt P09874); assay: Displacement of fluorescent probe from human recombinant full length His-tagged PARP1 by fluorescent polarization assay
[2] = tested on: CAPAN-1; assay: animal or person; settings: Mus musculus, CAPAN-1, po, 288 h, read-out: GI
[3] = molecular target: T2, Protein mono-ADP-ribosyltransferase PARP3 (Homo sapiens, UniProt Q9Y6F1); assay: Displacement of fluorescent probe from human recombinant His/GST-tagged PARP3 by fluorescent polarization assay
T2 sequence (Q9Y6F1 whole entry): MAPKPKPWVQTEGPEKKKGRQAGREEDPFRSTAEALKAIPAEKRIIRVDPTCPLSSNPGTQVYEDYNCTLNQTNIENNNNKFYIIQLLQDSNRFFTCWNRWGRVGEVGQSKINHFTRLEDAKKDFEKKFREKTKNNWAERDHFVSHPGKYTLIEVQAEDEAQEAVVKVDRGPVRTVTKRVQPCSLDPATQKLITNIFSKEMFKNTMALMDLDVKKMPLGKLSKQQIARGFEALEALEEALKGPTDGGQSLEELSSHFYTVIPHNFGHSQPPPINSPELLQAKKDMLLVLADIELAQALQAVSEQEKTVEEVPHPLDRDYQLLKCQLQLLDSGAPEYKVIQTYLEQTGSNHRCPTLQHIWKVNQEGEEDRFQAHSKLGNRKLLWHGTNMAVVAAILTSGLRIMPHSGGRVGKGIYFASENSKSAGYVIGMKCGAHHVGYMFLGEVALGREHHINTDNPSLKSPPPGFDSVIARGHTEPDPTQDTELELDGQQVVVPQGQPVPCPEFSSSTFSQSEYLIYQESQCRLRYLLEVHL
Method in brief: (§1)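 Fluorescence polarization displacement assay measuring probe displacement from each ARTD enzyme. Results expressed as K_D.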

[4] = molecular target: T3, Poly [ADP-ribose] polymerase tankyrase-1 (Homo sapiens, UniProt O95271); assay: Displacement of fluorescent probe from human recombinant His-tagged TNKS1 catalytic domain (1091-1325 residues) by fluorescent polarization assay; method in brief: as §1
T3 sequence (O95271 whole entry): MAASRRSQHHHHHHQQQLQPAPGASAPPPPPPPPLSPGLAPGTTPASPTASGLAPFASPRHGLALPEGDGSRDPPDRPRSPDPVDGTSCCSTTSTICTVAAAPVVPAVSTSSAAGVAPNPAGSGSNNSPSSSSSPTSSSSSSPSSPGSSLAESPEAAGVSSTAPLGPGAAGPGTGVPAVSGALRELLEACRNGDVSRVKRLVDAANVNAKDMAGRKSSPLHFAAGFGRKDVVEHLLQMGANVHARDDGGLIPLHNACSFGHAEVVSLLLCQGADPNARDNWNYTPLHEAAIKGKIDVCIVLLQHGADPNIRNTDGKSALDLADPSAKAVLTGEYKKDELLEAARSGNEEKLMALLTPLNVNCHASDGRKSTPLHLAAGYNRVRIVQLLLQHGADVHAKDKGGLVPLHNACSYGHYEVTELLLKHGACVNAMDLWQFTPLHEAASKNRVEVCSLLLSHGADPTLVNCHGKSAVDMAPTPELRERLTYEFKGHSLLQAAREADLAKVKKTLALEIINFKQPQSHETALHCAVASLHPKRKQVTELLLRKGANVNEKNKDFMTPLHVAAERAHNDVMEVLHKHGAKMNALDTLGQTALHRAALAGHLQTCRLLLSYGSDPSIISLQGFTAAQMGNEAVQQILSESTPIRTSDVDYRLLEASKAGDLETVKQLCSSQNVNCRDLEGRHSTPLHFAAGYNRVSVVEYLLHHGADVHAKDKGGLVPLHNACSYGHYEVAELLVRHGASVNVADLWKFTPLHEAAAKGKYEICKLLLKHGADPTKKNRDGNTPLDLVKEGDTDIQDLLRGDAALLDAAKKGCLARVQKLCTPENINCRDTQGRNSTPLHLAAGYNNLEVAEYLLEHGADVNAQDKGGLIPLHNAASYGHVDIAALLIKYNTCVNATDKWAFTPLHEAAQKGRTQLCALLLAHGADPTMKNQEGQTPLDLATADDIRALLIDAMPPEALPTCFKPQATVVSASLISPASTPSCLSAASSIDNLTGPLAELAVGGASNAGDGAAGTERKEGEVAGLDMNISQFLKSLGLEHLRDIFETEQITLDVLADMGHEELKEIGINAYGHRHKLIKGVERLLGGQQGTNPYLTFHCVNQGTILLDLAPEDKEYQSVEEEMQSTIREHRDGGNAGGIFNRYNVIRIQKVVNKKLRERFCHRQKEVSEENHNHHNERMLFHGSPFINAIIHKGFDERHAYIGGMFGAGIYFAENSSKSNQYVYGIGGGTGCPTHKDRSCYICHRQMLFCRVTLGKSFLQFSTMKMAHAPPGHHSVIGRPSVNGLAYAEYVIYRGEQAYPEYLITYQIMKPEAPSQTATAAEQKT

[5] = molecular target: Cytochrome P450 2D6 (Homo sapiens, UniProt P10635); assay: Inhibition of CYP2D6 (unknown origin); type: ADME
Method in brief: (§2)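 Screen of eight P450 cytochrome isoforms, with IC50 determined for each isoform.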

[6] = Half life in Balb Nu/Nu mouse at 10 mg/kg, po measured upto 24 hrs by HPLC-MS-MS analysis; type: ADME, organism-based; settings: in vivo
[7] = AUC (0 to infinity) in Balb Nu/Nu mouse at 10 mg/kg, iv measured upto 24 hrs by HPLC-MS-MS analysis; type: ADME, organism-based; design: dose 10 mg/kg, time infinity, route intravenous; settings: in vivo
[8] = Solubility in pH 7 ammonium acetate buffer by LC-MS/MS analysis; type: physicochemical
[9] = Cmax in Balb Nu/Nu mouse at 10 mg/kg, iv measured upto 24 hrs by HPLC-MS-MS analysis; type: ADME, organism-based; design: dose 10 mg/kg, route intravenous; settings: in vivo
[10] = molecular target: T4, Cytochrome P450 2B6 (Homo sapiens, UniProt P20813); assay: Inhibition of CYP2B6 (unknown origin); type: ADME; method in brief: as §2
T4 sequence (P20813 whole entry): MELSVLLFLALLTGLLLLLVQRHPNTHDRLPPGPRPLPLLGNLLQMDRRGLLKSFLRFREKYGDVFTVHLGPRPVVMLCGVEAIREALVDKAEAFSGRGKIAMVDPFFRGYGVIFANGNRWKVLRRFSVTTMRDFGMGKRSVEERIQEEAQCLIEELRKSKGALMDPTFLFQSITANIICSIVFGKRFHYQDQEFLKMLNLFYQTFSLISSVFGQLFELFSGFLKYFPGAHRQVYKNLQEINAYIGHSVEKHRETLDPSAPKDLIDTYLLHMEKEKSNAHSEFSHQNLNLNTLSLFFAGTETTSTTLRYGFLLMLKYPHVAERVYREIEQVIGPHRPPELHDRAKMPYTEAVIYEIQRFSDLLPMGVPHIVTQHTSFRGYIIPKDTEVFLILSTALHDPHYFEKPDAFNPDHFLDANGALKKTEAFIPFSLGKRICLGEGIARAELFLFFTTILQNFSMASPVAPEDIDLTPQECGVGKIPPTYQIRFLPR

[11] = in vitro; design: dose or concentration left out as unconfirmed; settings: rat, hepatocytes
[12] = Oral bioavailability in Balb Nu/Nu mouse at 10 mg/kg measured upto 24 hrs by HPLC-MS-MS analysis; type: ADME, organism-based; settings: in vivo
Method in brief: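 Oral PK in Harlan Nu/Nu mice, n = 3 per study, dosed per os at 10 mg/kg as a 0.5% methocel suspension. Bioavailability derived from oral versus iv exposure (AUC∞), with iv dosing in the same mouse strain.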

[13] = Toxicity in human Capan1 cells xenografted Balb athymic Nu/Nu mouse assessed as maximum weight loss at 80 mg/kg, po qd administered for 12 days; type: organism-based; settings: in vivo, 288 h
Method in brief: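 BRCA-2 mutated Capan-1 pancreatic xenograft. The PARP-1 inhibitor was given orally as a methocel suspension at 80 mg/kg once daily for 12 days. Read-outs were maximal tumor growth inhibition and maximum body weight loss.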

[14] = Cmax in Balb Nu/Nu mouse at 10 mg/kg, po measured upto 24 hrs by HPLC-MS-MS analysis; type: ADME, organism-based; design: dose 10 mg/kg, route oral; settings: in vivo
[15] = Half life in Balb Nu/Nu mouse at 10 mg/kg, iv measured upto 24 hrs by HPLC-MS-MS analysis; type: ADME, organism-based; settings: in vivo
[16] = molecular target: T1, Poly [ADP-ribose] polymerase 1; assay: Binding affinity to human recombinant His/GST-tagged PARP1 catalytic domain (655-end residues) by surface plasma resonance method
[17] = molecular target: T1, Poly [ADP-ribose] polymerase 1; assay: Inhibition of PARP1 in human HeLa cells assessed as reduction in H2O2-induced PAR formation incubated for 30 mins followed by H2O2 addition for 15 mins by immunocytochemistry analysis; type: cell-based
[18] = AUC (0 to infinity) in Balb Nu/Nu mouse at 10 mg/kg, po measured upto 24 hrs by HPLC-MS-MS analysis; type: ADME, organism-based; design: dose 10 mg/kg, route oral, time infinity; settings: in vivo
[19] = Permeability of the compound in pH 7.4 HBSS at 10 uM incubated for 4 hrs by LC-MS/MS based PAMPA method; type: ADME; settings: read-out: permeability
[20] = in vitro; settings: mouse, plasma
[21] = molecular target: Poly [ADP-ribose] polymerase 2 (Homo sapiens, UniProt Q9UGN5); assay: Displacement of fluorescent probe from human recombinant full length His-tagged PARP2 by fluorescent polarization assay; method in brief: as §1
[22] = Permeability of the compound in pH 7.4 HBSS buffer assessed as percentage remained in membrane at 10 uM incubated for 4 hrs by LC-MS/MS based PAMPA method; type: ADME; settings: pH 7.4, 4 h
[23] = Toxicity in human Capan1 cells xenografted Balb athymic Nu/Nu mouse assessed as maximum body weight loss at 80 mg/kg, po qd administered for 12 days co-treated with 62.5 mg/kg, iv qd temozolomide for 5 days starting from day 3; settings: in vivo
[24] = in vitro; design: dose or concentration left out as unconfirmed; settings: human, liver microsomes
[25] = AUC (0 to infinity) in Balb Nu/Nu mouse at 5 mg/kg, iv measured upto 24 hrs by HPLC-MS-MS analysis; type: ADME, organism-based; design: dose 5 mg/kg, time infinity, route intravenous; settings: in vivo
[26] = Cmax in Balb Nu/Nu mouse at 5 mg/kg, iv measured upto 24 hrs by HPLC-MS-MS analysis; type: ADME, organism-based; design: dose 5 mg/kg, route intravenous; settings: in vivo
[27] = Half life in Balb Nu/Nu mouse at 5 mg/kg, iv measured upto 24 hrs by HPLC-MS-MS analysis; type: ADME, organism-based; settings: in vivo
[28] = in vivo; settings: Balb Nu/Nu, mouse, iv, 5 mg/kg
[29] = tested on: CAPAN-1; assay: Antitumor activity against human Capan1 cells xenografted in Balb athymic Nu/Nu mouse assessed as maximal tumor growth inhibition at 62.5 mg/kg, iv qd for 5 days; type: functional; settings: CAPAN-1, iv, 120 h, read-out: TGI
Method in brief: (§3)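 Capan-1 pancreatic xenograft. Temozolomide was given alone at 62.5 mg/kg iv once daily for 5 days. Maximal tumor growth inhibition and maximum body weight loss were recorded.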

[30] = Toxicity in human Capan1 cells xenografted Balb athymic Nu/Nu mouse assessed as maximum weight loss at 62.5 mg/kg, iv qd for 5 days; type: organism-based; settings: in vivo, 120 h; method in brief: as §3

T1 sequence (P09874 whole entry): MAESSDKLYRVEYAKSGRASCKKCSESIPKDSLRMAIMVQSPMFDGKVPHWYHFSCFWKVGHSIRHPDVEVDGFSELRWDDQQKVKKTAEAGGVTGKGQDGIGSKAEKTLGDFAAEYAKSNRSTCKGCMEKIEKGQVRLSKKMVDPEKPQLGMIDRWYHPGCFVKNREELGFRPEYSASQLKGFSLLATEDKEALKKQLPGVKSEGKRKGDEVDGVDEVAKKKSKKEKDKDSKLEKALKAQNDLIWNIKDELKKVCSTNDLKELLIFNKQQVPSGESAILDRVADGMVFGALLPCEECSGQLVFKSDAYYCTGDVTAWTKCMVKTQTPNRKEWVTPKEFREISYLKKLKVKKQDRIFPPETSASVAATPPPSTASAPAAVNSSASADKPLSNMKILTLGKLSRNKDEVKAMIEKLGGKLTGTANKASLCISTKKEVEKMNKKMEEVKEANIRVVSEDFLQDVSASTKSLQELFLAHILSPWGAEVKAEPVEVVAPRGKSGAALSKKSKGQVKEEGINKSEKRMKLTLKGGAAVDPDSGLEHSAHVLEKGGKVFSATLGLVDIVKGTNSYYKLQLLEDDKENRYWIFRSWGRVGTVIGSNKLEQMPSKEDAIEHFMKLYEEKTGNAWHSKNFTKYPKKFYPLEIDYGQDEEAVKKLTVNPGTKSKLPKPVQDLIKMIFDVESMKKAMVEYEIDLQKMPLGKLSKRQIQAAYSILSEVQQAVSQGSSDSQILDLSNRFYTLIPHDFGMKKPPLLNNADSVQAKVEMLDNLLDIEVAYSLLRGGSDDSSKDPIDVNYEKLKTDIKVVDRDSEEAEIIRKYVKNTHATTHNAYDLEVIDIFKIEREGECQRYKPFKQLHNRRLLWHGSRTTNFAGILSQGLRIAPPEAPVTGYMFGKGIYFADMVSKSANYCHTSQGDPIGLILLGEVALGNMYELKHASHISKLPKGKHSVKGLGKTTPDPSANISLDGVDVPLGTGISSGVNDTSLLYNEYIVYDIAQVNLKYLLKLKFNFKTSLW
Chain of Cytochrome P450 2D6 (P10635 whole entry, canonical isoform): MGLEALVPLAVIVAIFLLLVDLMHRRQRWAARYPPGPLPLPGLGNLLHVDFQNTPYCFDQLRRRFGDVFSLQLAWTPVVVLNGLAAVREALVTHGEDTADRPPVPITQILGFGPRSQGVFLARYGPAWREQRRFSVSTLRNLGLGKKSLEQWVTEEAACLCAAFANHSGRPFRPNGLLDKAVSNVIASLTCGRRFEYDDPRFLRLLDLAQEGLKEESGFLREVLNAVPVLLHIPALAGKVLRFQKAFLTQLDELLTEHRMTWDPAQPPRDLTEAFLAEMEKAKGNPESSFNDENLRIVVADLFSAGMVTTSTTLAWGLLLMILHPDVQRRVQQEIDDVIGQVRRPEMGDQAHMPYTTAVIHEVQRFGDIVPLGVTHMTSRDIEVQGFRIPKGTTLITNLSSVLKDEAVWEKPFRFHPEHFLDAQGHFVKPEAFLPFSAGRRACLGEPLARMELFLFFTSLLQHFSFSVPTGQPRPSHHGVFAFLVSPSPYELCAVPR
Chain of Poly [ADP-ribose] polymerase 2 (Q9UGN5 whole entry): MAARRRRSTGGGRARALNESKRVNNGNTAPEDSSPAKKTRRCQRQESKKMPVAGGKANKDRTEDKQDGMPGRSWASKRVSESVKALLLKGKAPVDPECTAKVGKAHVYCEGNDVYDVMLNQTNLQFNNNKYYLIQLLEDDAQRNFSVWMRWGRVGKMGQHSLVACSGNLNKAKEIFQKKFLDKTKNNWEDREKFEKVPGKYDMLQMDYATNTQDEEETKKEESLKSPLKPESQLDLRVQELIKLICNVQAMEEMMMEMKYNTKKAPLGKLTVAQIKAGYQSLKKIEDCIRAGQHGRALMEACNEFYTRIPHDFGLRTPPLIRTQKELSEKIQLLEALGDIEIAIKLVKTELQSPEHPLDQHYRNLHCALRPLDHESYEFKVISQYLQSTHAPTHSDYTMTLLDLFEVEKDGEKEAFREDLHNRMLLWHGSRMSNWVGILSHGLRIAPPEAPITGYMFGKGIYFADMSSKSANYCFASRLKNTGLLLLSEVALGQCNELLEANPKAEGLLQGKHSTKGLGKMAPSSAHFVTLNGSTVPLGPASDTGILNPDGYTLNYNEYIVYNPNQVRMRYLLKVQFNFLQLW

| SMILES | pKd [1] | pKd [3] | pKd [4] | pIC50 [5] | half-life [6] [h] | solubility [8] [µM] | pIC50 [10] | CLint scaled at 1.5 h [11] [L/h/kg] | bioavailability [12] [%] | Cmax [14] [µM] | pKd [16] | pIC50 [17] | AUC(0-inf) [18] [µM·h] | Papp at 4 h, 10 µM [19] [nm/s] | fraction unbound [20] | pKd [21] | permeability [22] [%] | CLint scaled at 0.5 h [24] [L/h/kg] | further results |
| --- | --- | --- | --- | --- | --- | --- | --- | --- | --- | --- | --- | --- | --- | --- | --- | --- | --- | --- | --- |
| C[C@H]1c2cccc(C(N)=O)c2C(=O)N1C1CCN(C2CCCCC2)CC1 | > 7.52 | < 5.00 | < 5.00 | < 4.51 | 2.6 | > 225 | < 4.51 | 0.3 | 78.3 | 1.4 | 7.80 | 7.57 | 4.9 | 273 | 0.13 | < 5.00 | 0 | 0.3 | inhibition in vivo at 80 mg/kg [2]: 48%; AUC(0-inf) [7]: 8.2 µM·h; Cmax [9]: 4.9 µM; Activity [13]: 6%; half-life [15]: 2.1 h; Activity [23]: 17% |
| C[C@@H]1c2cccc(C(N)=O)c2C(=O)N1C1CCN(C2CCCCC2)CC1 | 5.88 |  |  |  |  |  |  |  |  |  | 5.75 | 6.79 |  |  |  |  |  |  |  |
| CC1c2cc(F)cc(C(N)=O)c2C(=O)N1C1CCN(C2CCCCC2)CC1 (racemic) |  |  |  |  |  |  |  |  |  |  |  | 6.19 |  |  |  |  |  |  |  |
| CC1c2cccc(C(N)=O)c2C(=O)N1C1CCN(C2CCCCC2)CC1 (racemic) | > 7.52 | < 5.00 | < 5.00 | 6.22 | 3.1 | 140 (≈ 49.8 µg/mL) | 5.31 | 0.3 | 100 | 2.5 |  | 7.30 | 13.5 | 394 | 0.05 | < 5.00 | 8 | 0.3 | AUC(0-inf) [25]: 6.3 µM·h; Cmax [26]: 2.5 µM; half-life [27]: 1.8 h; Vd at 24 h [28]: 3.6 L/kg |
| Cn1nnc2c(C(N)=O)ncn2c1=O [TEMOZOLOMIDE] |  |  |  |  |  |  |  |  |  |  |  |  |  |  |  |  |  |  | inhibition in vivo at 62.5 mg/kg [29]: 46%; Activity [30]: 8% |
